Source: ChEMBL document CHEMBL3769310, “Scouting new sigma receptor ligands: Synthesis, pharmacological evaluation and molecular modeling of 1,3-dioxolane-based structures and derivatives” (Eur J Med Chem, 2016)
The source made the active and inactive calls.

Experiments:
[1] = target: Sigma non-opioid intracellular receptor 1 (Cavia porcellus, UniProt Q60492); assay: Displacement of [3H]-(+)-pentazocine from sigma-1 receptor in guinea pig brain membranes after 150 mins by liquid scintillation counting method; type: cell membranes, Membrane
Chain of Sigma non-opioid intracellular receptor 1 (Q60492 whole entry): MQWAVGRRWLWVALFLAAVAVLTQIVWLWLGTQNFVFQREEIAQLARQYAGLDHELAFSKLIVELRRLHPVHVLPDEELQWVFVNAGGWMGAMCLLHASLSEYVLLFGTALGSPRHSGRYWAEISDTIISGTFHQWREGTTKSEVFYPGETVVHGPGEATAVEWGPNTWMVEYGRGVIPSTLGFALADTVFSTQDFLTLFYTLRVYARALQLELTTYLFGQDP

[2] = Displacement of [3H]DTG from sigma-2 receptor in guinea pig brain membranes after 120 mins by liquid scintillation counting method; type: cell membranes, Cavia porcellus, Membrane
Procedure, shortened: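 Nonspecific with 5 µM DTG. Stopped with ice-cold 10 mM Tris pH 8.0, filtered on PEI-soaked GF/B, scintillation counted. Ki from duplicates, three experiments.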

[3] = target: T1, 5-hydroxytryptamine receptor 1A (Homo sapiens, UniProt P08908); assay: Displacement of [3H]8-OH-DPAT from human 5-HT1A expressed in human HeLa cells after 30 mins; type: cell-based
T1 sequence (P08908 whole entry): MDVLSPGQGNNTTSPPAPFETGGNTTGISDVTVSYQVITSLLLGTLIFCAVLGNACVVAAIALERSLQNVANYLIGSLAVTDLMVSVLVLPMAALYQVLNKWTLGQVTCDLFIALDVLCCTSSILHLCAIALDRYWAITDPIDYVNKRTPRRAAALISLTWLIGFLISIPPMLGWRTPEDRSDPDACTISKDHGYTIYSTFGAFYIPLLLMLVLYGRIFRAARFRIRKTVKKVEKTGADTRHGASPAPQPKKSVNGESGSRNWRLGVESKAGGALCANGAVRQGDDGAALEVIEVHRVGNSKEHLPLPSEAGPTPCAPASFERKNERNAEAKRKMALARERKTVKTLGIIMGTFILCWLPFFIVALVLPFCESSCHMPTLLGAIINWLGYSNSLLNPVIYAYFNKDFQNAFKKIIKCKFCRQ

[4] = species: Cavia porcellus; assay: Selectivity ratio of Ki for sigma-1 receptor in guinea pig brain membranes to Ki for sigma-2 receptor in guinea pig brain membranes; type: cell membranes
[5] = tested on: HeLa; assay: Selectivity ratio of Ki for sigma-1 receptor in guinea pig brain membranes to Ki for human 5-HT1A expressed in human HeLa cells; type: cell-based
[6] = tested on: HeLa; assay: Selectivity ratio of Ki for sigma-2 receptor in guinea pig brain membranes to Ki for human 5-HT1A expressed in human HeLa cells; type: cell-based
[7] = tested on: Rattus norvegicus; assay: Analgesic activity in Sprague-Dawley rat assessed as withdrawal latency at 1 mg/kg, sc measured after 30 to 120 mins by tail flick test; type: functional, organism-based
Procedure, shortened: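 Male Sprague-Dawley rats, 180–200 g, 8–10 per group, dosed s.c. Radiant heat tail-flick with I.R. source on lower third of tail at 25 ± 1 °C. Basal latency 3–4 s, taken as mean of three readings at 5 min intervals. Cut-off 10 s. Latencies read at 30, 45, 60, 90 and 120 min after injection; saline group as control. Blinded observers; mean ± SE, two-way ANOVA then t test.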

Row | SMILES | Ki [1] | pKi [2] | Ki [3] | Ratio Ki [4] | Ratio Ki [5] | Ratio Ki [6] | Activity [7]
1 | c1ccc(CC2CCN(CC3CSC(c4ccccc4)(c4ccccc4)S3)CC2)cc1 (centres undefined) | 15.1 nM | 7.11 | > 1000 nM | 5 | > 66 | > 66 | –
2 | c1ccc(CN2CCN(CC3CCC(c4ccccc4)(c4ccccc4)O3)CC2)cc1 (centres undefined) | 87.1 nM | 6.65 | > 1000 nM | 3 | > 11 | > 11 | –
3 | O[C@@H]1[C@@H](CN2CCN(Cc3ccccc3)CC2)CCC1(c1ccccc1)c1ccccc1 (relative stereo) | 38 nM | 7 | 126 nM | 3 | 3 | 3 | –
4 | c1ccc(CC2CCN(CC3COC(C4CCCCC4)(C4CCCCC4)O3)CC2)cc1 (centres undefined) | 209 nM | < 6 | > 1000 nM | > 5 | > 5 | > 5 | –
5 | c1ccc(CC2CCN(C[C@@H]3CO[C@@](c4ccccc4)(C4CCCCC4)O3)CC2)cc1 (relative stereo) | 52.5 nM | 6.84 | > 1000 nM | 3 | > 19 | > 19 | –
6 | c1ccc(CC2CCN(CC3COC(c4ccccc4)(c4ccccc4)O3)CC2)cc1 (centres undefined) | 2.19 nM | 8.2 | 550 nM | 3 | 251 | 251 | –
7 | c1ccc(CN2CCN(CC3CSC(c4ccccc4)(c4ccccc4)S3)CC2)cc1 (centres undefined) | 302 nM | 5.64 | > 1000 nM | 8 | > 3 | > 3 | –
8 | c1ccc(CC2CCN(CC3CSC(c4ccccc4)(c4ccccc4)O3)CC2)cc1 (centres undefined) | 12 nM | 7.55 | – | 2 | > 83 | > 83 | –
9 | c1ccc(CN2CCN(CCOC(c3ccccc3)c3ccccc3)CC2)cc1 | 20.4 nM | 7.95 | > 1000 nM | 1 | > 89 | > 89 | –
10 | O=C1C(CN2CCN(Cc3ccccc3)CC2)CCC1(c1ccccc1)c1ccccc1 (centres undefined) | 646 nM | 4.9 | > 1000 nM | 20 | > 1.5 | > 1.5 | –
11 | c1ccc(CN2CCN(CC3COC(c4ccccc4)(c4ccccc4)O3)CC2)cc1 (centres undefined) | 1.7 nM | 8.38 | > 1000 nM | 3 | > 589 | > 589 | –
12 | c1ccc(CN2CCN(CC3COC(C4CCCCC4)(C4CCCCC4)O3)CC2)cc1 (centres undefined) | 3.39 nM | 8.3 | > 1000 nM | 2 | > 29 | > 29 | –
13 | c1ccc(CC2CCN(C[C@H]3CO[C@@](c4ccccc4)(C4CCCCC4)O3)CC2)cc1 | 56.2 nM | 6.43 | > 1000 nM | 7 | > 18 | > 18 | –
14 | c1ccc(CN2CCN(C[C@H]3CO[C@@](c4ccccc4)(C4CCCCC4)O3)CC2)cc1 (relative stereo) | 1.07 nM | 7.79 | > 1000 nM | 15 | > 933 | > 933 | –
15 | OCC(CN1CCN(Cc2ccccc2)CC1)OC(c1ccccc1)c1ccccc1 (centres undefined) | 11.2 nM | 7.75 | > 1000 nM | 2 | > 89 | > 89 | –
16 | c1ccc(CC2CCN(CC3COc4ccccc4O3)CC2)cc1 (centres undefined) | 16.6 nM | 7.6 | – | – | – | – | –
17 | c1ccc(CC2CCN(CC3COC4(CCCCC4)O3)CC2)cc1 (centres undefined) | 2 nM | 7.72 | 162 nM | 10 | 81 | 81 | –
18 | c1ccc(CN2CCN(CC3COc4ccccc4O3)CC2)cc1 (centres undefined) | 15.8 nM | 7.55 | – | – | – | – | –
19 | c1ccc(CC2CCN(CCOC(c3ccccc3)c3ccccc3)CC2)cc1 | 56.2 nM | 6.77 | > 1000 nM | 3 | > 18 | > 18 | –
20 | c1ccc(CN2CCN(CC3CSC(c4ccccc4)(c4ccccc4)O3)CC2)cc1 (centres undefined) | 63.1 nM | 6.67 | – | 3 | > 16 | > 16 | –
21 | c1ccc(CN2CCN(C[C@@H]3CO[C@@](c4ccccc4)(C4CCCCC4)O3)CC2)cc1 (relative stereo) | 30.9 nM | 7.75 | > 1000 nM | 1 | > 56 | > 56 | –
22 | O=C1C(CN2CCC(Cc3ccccc3)CC2)CCC1(c1ccccc1)c1ccccc1 (centres undefined) | 1120 nM | 5.66 | > 1000 nM | 2 | 1 | 1 | –
23 | c1ccc(CN2CCN(CC3COC4(CCCCC4)O3)CC2)cc1 (centres undefined) | 0.741 nM | 7.46 | > 1000 nM | 47 | > 1350 | > 1350 | inactive
24 | O[C@H]1[C@@H](CN2CCC(Cc3ccccc3)CC2)CCC1(c1ccccc1)c1ccccc1 (relative stereo) | 282 nM | 5.66 | 7.59 nM | 8 | 0.02 | 0.02 | –
25 | O[C@H]1[C@@H](CN2CCN(Cc3ccccc3)CC2)CCC1(c1ccccc1)c1ccccc1 (relative stereo) | 35.5 nM | 6.62 | 7.24 nM | 6.8 | 0.2 | 0.2 | –
26 | c1ccc(CC2CCN(CC3CCC(c4ccccc4)(c4ccccc4)O3)CC2)cc1 (centres undefined) | 174 nM | 6.69 | > 1000 nM | 1 | > 6 | > 6 | –
27 | O[C@@H]1[C@@H](CN2CCC(Cc3ccccc3)CC2)CCC1(c1ccccc1)c1ccccc1 (relative stereo) | 229 nM | 5.05 | 50.1 nM | 39 | 0.21 | 0.21 | –
28 | OCC(CN1CCC(Cc2ccccc2)CC1)OC(c1ccccc1)c1ccccc1 (centres undefined) | 200 nM | 6.56 | 417 nM | 1 | 2.5 | 2.5 | –
